# Source: ChEMBL document CHEMBL1135117, “Identification of potent and selective oxytocin antagonists. Part 2: further investigation of benzofuran derivatives” (Bioorg Med Chem Lett, 2002)
# Assays:
# Oxytocin receptor [1] = biological target: T1, Oxytocin receptor (Homo sapiens, UniProt P30559); assay: Displacement of 3[H]oxytocin from human oxytocin receptor
# T1 sequence (P30559 whole entry): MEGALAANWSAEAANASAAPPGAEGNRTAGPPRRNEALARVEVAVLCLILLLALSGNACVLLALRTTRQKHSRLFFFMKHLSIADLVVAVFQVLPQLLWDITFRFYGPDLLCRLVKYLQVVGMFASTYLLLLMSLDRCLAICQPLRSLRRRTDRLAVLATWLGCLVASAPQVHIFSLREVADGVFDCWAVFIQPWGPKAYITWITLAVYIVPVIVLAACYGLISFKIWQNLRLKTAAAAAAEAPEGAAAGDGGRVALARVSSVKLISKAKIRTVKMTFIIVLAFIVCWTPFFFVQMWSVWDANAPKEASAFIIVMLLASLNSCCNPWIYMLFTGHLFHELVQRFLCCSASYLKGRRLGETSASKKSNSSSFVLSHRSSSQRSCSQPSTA
# Albumin = Albumin (Homo sapiens, UniProt P02768); assay: Compound was tested for Serum albumin binding
# Albumin, sequence (P02768 whole entry): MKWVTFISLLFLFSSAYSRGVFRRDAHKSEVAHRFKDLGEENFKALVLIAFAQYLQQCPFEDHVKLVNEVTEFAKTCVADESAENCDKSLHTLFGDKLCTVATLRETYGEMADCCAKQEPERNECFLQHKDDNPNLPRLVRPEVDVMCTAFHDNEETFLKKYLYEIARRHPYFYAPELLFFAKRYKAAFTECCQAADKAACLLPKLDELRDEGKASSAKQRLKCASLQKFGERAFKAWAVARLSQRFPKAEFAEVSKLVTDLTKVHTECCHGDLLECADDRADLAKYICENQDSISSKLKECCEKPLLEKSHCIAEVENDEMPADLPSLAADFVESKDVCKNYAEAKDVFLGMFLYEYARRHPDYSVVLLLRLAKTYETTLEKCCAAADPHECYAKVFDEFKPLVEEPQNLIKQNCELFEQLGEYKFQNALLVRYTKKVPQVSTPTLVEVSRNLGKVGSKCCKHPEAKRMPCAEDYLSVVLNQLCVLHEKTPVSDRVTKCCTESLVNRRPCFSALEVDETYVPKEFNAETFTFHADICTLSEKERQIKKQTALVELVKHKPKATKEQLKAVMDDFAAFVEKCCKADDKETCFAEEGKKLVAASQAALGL
# [2] = Bioavailability in rat; format: ADME, organism-based; details: in vivo
# [3] = Tested for the pharmacokinetic parameter in rat and expressed as area under curve; format: ADME, organism-based; set-up: concentration or dose not given beside the values; details: in vivo
# [4] = Compound was tested for its half life in rat; format: ADME, organism-based; details: in vivo
# [5] = Compound was tested for plasma clearance in rat; format: ADME, organism-based
# [6] = Bioavailability in dog; format: ADME, organism-based, Canis lupus familiaris; details: in vivo
# [7] = Compound was tested for its half life in dog; format: ADME, organism-based, Canis lupus familiaris; details: in vivo
# Vasopressin V1a receptor = Vasopressin V1a receptor (Homo sapiens, UniProt P37288); assay: Compound was tested for its ability to displace vasopressin from human Vasopressin V1a receptor
# Vasopressin V1a receptor, sequence (P37288 whole entry): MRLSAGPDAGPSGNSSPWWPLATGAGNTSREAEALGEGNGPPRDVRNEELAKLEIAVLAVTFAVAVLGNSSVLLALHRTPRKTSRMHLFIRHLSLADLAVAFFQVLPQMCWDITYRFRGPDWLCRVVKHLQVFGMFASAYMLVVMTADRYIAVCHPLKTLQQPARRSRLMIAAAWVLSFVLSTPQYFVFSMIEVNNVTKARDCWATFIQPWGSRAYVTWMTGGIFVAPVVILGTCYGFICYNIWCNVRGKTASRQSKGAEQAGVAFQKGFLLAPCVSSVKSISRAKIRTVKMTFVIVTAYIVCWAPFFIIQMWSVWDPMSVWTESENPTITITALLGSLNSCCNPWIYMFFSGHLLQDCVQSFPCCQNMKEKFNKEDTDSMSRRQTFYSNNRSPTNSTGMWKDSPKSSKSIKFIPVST
# [8] = Compound was tested for plasma clearance in dog; format: ADME, organism-based, Canis lupus familiaris
# [9] = Tested for lipophilicity; format: physicochemical; details: octanol/water
# Rattus norvegicus = species on record: Rattus norvegicus; assay: Serum concentration for 50% inhibition of uterine contractility response to oxytocin in rat; format: functional, organism-based
# How it was run: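 Adult female AHA rats pre-treated 18 h with diethylstilboestrol (250 µg/kg ip, corn oil), anaesthetised with pentobarbitone (60 mg/kg ip); uterine tension ~2 g. OT 0.3 µg/kg iv given 3–180 min after a single iv bolus of antagonist (DMSO/PEG200/water 20:50:30). Response = 10-min area under the contraction–time curve. Plasma drug measured by mass spectrometry in serial blood samples.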
# [10] = biological target: T2, Oxytocin receptor (Homo sapiens) (UniProt P30559); assay: Tested for ratio of displacement of 3H oxytocin from human OT in presence and absence of 50 mg/mL human serum albumin
# T2 sequence (whole entry): T1 sequence (P30559 whole entry)
# How it was run: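 Displacement of [3H]oxytocin from human OT receptor, with IC50 measured with and without 50 mg/mL human serum albumin. The radioligand was made up in buffer containing 100 mg/mL HSA, a pre-dilution level. The value is the ratio of the IC50 with HSA to the IC50 without HSA.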
# Oxytocin receptor [11] = biological target: T3, Oxytocin receptor (Rattus norvegicus, UniProt P70536); assay: Compound was tested for displacement of 3[H] oxytocin from rat OT receptor (in vitro)
# T3 sequence (P70536 whole entry): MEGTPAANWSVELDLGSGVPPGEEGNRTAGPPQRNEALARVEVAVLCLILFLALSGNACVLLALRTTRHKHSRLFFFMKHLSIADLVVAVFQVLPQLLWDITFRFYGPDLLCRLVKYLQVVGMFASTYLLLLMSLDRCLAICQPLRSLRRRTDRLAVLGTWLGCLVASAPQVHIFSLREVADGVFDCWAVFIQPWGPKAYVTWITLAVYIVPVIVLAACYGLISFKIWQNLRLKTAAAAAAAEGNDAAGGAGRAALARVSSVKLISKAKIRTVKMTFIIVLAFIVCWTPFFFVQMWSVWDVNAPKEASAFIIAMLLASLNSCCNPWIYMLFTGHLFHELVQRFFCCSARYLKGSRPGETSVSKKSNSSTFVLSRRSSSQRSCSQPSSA
# How it was run: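 Myometrium from rats that littered within 2 h, homogenised in sucrose buffer; membrane fraction pelleted at 48,000g, 4 °C. Filtration binding with [3H]oxytocin at 1 nM in 50 mM HEPES, 10 mM MgCl2, pH 7.4, plus competing ligand. Incubation 1 h at room temperature, then GF/C filtration, ice-cold buffer washes, scintillation counting of bound label.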
# [12] = Tested for plasma clearance in dog; format: ADME, organism-based, Canis lupus familiaris
# [13] = Compound was tested for lipophilicity; format: physicochemical; details: octanol/water
# [14] = Compound was tested for its lipophilicity; format: physicochemical; details: octanol/water
# [15] = Compound was tested for half life in dog; format: ADME, organism-based, Canis lupus familiaris; details: in vivo
# [16] = Clearance in rat; format: ADME, organism-based; details: in vivo
SMILES,Ki (Oxytocin receptor [1]) [nM],Binding (Albumin) [%],bioavailability [2] [%],half-life [4] [h],clearance [5] [mL/min/kg],half-life [7] [h],other results
O=C(Cn1cc(C(F)(F)F)ccc1=O)NCc1cc2cc(C(=O)N3CCC(N4C(=O)OCc5ccc(F)cc54)CC3)ccc2o1,6.31,,,,,,
O=C(c1ccc2oc(-c3cccc(Cn4cc(C(F)(F)F)ccc4=O)c3)cc2c1)N1CCC(N2C(=O)OCc3ccccc32)CC1,794,98,> 45,2.2,7,,AUC [3]: 5700 ng·h/mL
COc1cccn(CC(=O)NCc2cc3cc(C(=O)N4CCC(N5C(=O)OCc6ccccc65)CC4)ccc3o2)c1=O,2.51,,3,1.2,22,1.1,bioavailability [6]: 68%; Ki (Vasopressin V1a receptor): 1580 nM; clearance [8]: 19 mL/min/kg
O=C(Cn1cc(C(F)(F)F)ccc1=O)NCc1cc2cc(C(=O)N3CCC(N4C(=O)OCc5ccccc54)CC3)cnc2o1,3.16,86.2,2,0.6,26,,logD [9]: 1.85; IC50 (Rattus norvegicus): 20 nM; HSA shift [10]: 19; IC50 (Oxytocin receptor [11]): 744 nM
O=C(Cn1cc(C(F)(F)F)ccc1=O)NCc1nc2ccc(C(=O)N3CCC(N4C(=O)OCc5ccccc54)CC3)cc2s1,10,,,,,,
Cn1c(CNC(=O)Cn2cc(C(F)(F)F)ccc2=O)cc2ccc(C(=O)N3CCC(N4C(=O)OCc5ccccc54)CC3)cc21,50.1,,,,,,
O=C(Cn1cc(C(F)(F)F)ccc1=O)NCc1cc2cc(C(=O)N3CCC(N4C(=O)CCc5ccccc54)CC3)ccc2o1,25.1,,44,1.1,13,,
O=C(Cn1ccccc1=O)NCc1cc2cc(C(=O)N3CCC(N4C(=O)OCc5ccccc54)CC3)ccc2o1,6.31,,,,,0.5,clearance [8]: 34 mL/min/kg
O=C(Cn1cc(C(F)(F)F)ccc1=O)NCc1cc2cc(C(=O)N3CCC(N4C(=O)OCc5cc(F)ccc54)CC3)ccc2o1,6.31,,18,0.9,17,,
O=C(Cn1cc(C(F)(F)F)ccc1=O)NCc1cc2cc(C(=O)N3CCC(N4C(=O)OCc5cccc(F)c54)CC3)ccc2o1,7.94,,67,1.2,11,,
O=C(Cn1ccc2ccccc2c1=O)NCc1cc2cc(C(=O)N3CCC(N4C(=O)OCc5ccccc54)CC3)ccc2o1,6.31,,17,0.8,10,1.1,clearance [8]: 6 mL/min/kg
O=C(Cn1cc(C(F)(F)F)ccc1=O)NCc1cc2cc(C(=O)N3CCC(N4C(=O)OCc5ccc(Cl)cc54)CC3)ccc2o1,3.16,,35,1,21,,
O=C(Cn1cc(C(F)(F)F)ccc1=O)NCc1cc2cc(C(=O)N3CCC(N4C(=O)OCc5c(F)cccc54)CC3)ccc2o1,100,,,,,,
O=C(Cn1cc(C(F)(F)F)ccc1=O)NCc1cc2cc(C(=O)N3CCC(N4C(=O)OCc5ccccc54)CC3)ccc2o1,2,96.2,16,1,10,1.5,clearance [12]: 8 mL/min/kg; bioavailability [6]: 51%; IC50 (Rattus norvegicus): 20 nM; HSA shift [10]: 46; Ki (Vasopressin V1a receptor): 1260 nM; logD [13]: 2.16; IC50 (Oxytocin receptor [11]): 3040 nM
O=C(c1ccc2oc(CN3CCC[C@@H](n4cc(C(F)(F)F)ccc4=O)C3)cc2c1)N1CCC(N2C(=O)OCc3ccccc32)CC1,25.1,96,,0.6,28,,bioavailability [6]: 2%; AUC [3]: 150 ng·h/mL; HSA shift [10]: 222
O=C(Cn1ccc(N2CCOCC2)nc1=O)NCc1cc2cc(C(=O)N3CCC(N4C(=O)OCc5ccccc54)CC3)ccc2o1,0.501,,< 1,0.8,17,1.2,bioavailability [6]: 2%; clearance [8]: 11 mL/min/kg
O=C(Cn1cc(C(F)(F)F)ccc1=O)NCc1cc2cc(C(=O)N3CCC(N4C(=O)OCc5ccccc54)CC3)c(F)cc2o1,7.94,,15,1.3,21,,
O=C(c1ccc2oc(CN3CCCC[C@H]3Cn3cc(C(F)(F)F)ccc3=O)cc2c1)N1CCC(N2C(=O)OCc3ccccc32)CC1,10,98,,,,,HSA shift [10]: 90
COc1cc(OC2CCN(C(C)=O)CC2)ccc1C(=O)N1CCC(N2C(=O)OCc3ccccc32)CC1,6.31,83.7,55,1.1,51,1.1,bioavailability [6]: 29%; logD [14]: 1.66; IC50 (Rattus norvegicus): 25 nM; Ki (Vasopressin V1a receptor): > 2000 nM; clearance [8]: 13 mL/min/kg
O=C(Cn1cnc(C(F)(F)F)cc1=O)NCc1cc2cc(C(=O)N3CCC(N4C(=O)OCc5ccccc54)CC3)ccc2o1,3.98,,14,0.8,20,1.6,bioavailability [6]: 34%; Ki (Vasopressin V1a receptor): 3980 nM; clearance [8]: 6 mL/min/kg
CCOc1ccn(CC(=O)NCc2cc3cc(C(=O)N4CCC(N5C(=O)OCc6ccccc65)CC4)ccc3o2)c(=O)n1,2,,2,0.8,35,,clearance [12]: 12 mL/min/kg; bioavailability [6]: 43%; Ki (Vasopressin V1a receptor): 1580 nM; half-life [15]: 1.9 h
Cn1ncc2c(=O)n(CC(=O)NCc3cc4cc(C(=O)N5CCC(N6C(=O)OCc7ccccc76)CC5)ccc4o3)cnc21,1.26,,,,,1,bioavailability [6]: 36%; clearance [8]: 11 mL/min/kg
O=C(Cn1ccc(-c2ccccc2)nc1=O)NCc1cc2cc(C(=O)N3CCC(N4C(=O)OCc5ccccc54)CC3)ccc2o1,1,,,,,1.3,clearance [8]: 9 mL/min/kg
O=C(c1ccc2oc(-c3cc(Cn4cc(C(F)(F)F)ccc4=O)ccn3)cc2c1)N1CCC(N2C(=O)OCc3ccccc32)CC1,> 3160,96,,,,,
O=C(Cn1cc(C(F)(F)F)ccc1=O)NCc1nc2cc(C(=O)N3CCC(N4C(=O)OCc5ccccc54)CC3)ccc2s1,79.4,,,,,,
O=C(Cn1cc(C(F)(F)F)ccc1=O)NCc1cc2ccc(C(=O)N3CCC(N4C(=O)OCc5ccccc54)CC3)cc2o1,100,,,,,,
O=C(c1ccc2oc(-c3cncc(Cn4cc(C(F)(F)F)ccc4=O)c3)cc2c1)N1CCC(N2C(=O)OCc3ccccc32)CC1,63.1,96,41,1.4,7,,AUC [3]: 5400 ng·h/mL; HSA shift [10]: 17
O=C(c1ccc2oc(-c3cccc(Cn4cc(C(F)(F)F)ccc4=O)n3)cc2c1)N1CCC(N2C(=O)OCc3ccccc32)CC1,10,98,22,1.2,12,,AUC [3]: 1500 ng·h/mL; HSA shift [10]: 87
O=C(c1ccc2oc(CN3CCC(n4cc(C(F)(F)F)ccc4=O)CC3)cc2c1)N1CCC(N2C(=O)OCc3ccccc32)CC1,794,93,79,1.7,,,AUC [3]: 12000 ng·h/mL; clearance [16]: 6 mL/min/kg; HSA shift [10]: 4
